Hsp70 act: switches on Hsp70 transcription | HeLa Hsp70 promoter luciferase reporter, luminescence; scaled: vehicle 0, proteasome-inhibitor control 100% | activation, % at 10 µM | 200,000 compounds, 0.04% hits | AID 1203;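 active = activation above the mean across all tested compounds plus 3 SD, cutoff set per campaign, cut at about 5.5% in these data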
Autophagy mod: alters autophagy in cells | MEF GFP-LC3 puncta imaging; test concentration mostly 10 µM | calls only at 10 µM (by protocol) | 190,000 compounds, 0.98% hits;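 active = percentage of spot-positive cells more than 3 SD above its plate mean, without a fluorescence outlier flag or 80% toxicity; inconclusive = no clear call, values can overlap the other calls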
MT stabilize HCS: microtubule stabilization, imaging screen; 200,000 compounds, 0.83% hits; HeLa tubulin immunostaining HCS, 24 h; share of cells brighter than vehicle mean+2SD; % tubulin-high responders, % at 10 µM; AID 2205;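 active = plate Z-score above 3 for both tubulin-high and condensed-nucleus cell shares, with cell loss under 80%, at 10 µM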;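 note: anti alpha tubulin signal scored within the nucleus-defined area of each cell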
Dynein cargo inh: blocks dynein driven cargo transport along microtubules; 3617.4 mouse cells, GR-EGFP nuclear translocation imaging; test concentration mostly 20 µM; stimulated with dexamethasone, 1 µM; stronger effect = lower value; z-score, hits read low; 220,000 compounds, 0.47% hits;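 active = plate z-score of nuclear minus cytoplasmic receptor signal below a set negative limit, without overly bright fluorescence or cell loss, cut at about -3.5 in these data, passing the limit was not always enough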;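 note: z-score of nuclear minus cytoplasmic ring GR-EGFP intensity difference per well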
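medium = tetracycline-free induction medium containing charcoal-stripped FBS | also added = 1.0 µM final dexamethasone stimulus | schedule = 48 h induction, 1 h compound, 30 min dex at 37 °C | technique = fixed, Hoechst-stained cells imaged at 10x for EGFP | measure = GR-EGFP nuclear translocation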
bCat nuc transl: beta-catenin nuclear translocation modulation; 190,000 compounds, 0.3% hits; nuclear translocation activity, % at 5 µM; HeLa beta-catenin nuclear translocation, immunofluorescence imaging;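 active = nuclear translocation activity above 50% at 5 µM, with a well cell count of 50 or more; inconclusive = wells under 50 cells across six images, flagged as toxic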;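 note: per-cell ratio of nuclear to cytoplasmic median beta-catenin stain intensity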
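Test system: human HeLa cell line; Doses: 5 µM primary, 0.02–20 µM confirmation; Incubation: 24 h compound exposure, 37°C; Detection: beta-catenin immunofluorescence imaging with DAPI; Read-out: beta-catenin nuclear/cytoplasmic ratio, % activation.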
Dynein confirm: dynein cargo transport inhibition, confirmation; shares compounds with Dynein cargo inh; 1,000 compounds, 69% hits; 3617.4 GR-EGFP nuclear translocation imaging, dexamethasone-induced; AID 463116; calls only at 20 µM;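 active = inhibition of receptor movement into the nucleus at or above a set limit in both runs, with normal cell brightness and cell count; inconclusive = limit reached in only one run, brightness and count normal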;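 note: dexamethasone at 1 µM final in well for 30 min; nuclear minus cytoplasmic GR-EGFP mean intensity difference in channel 2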
Large screens that a line does not name were inactive (follow-up assays come after a bar, where shown). The list is not random: actives were taken first. Their share in the collection is about 2.1%.

Cc1cc(N2CCC(C)CC2)c(F)cc1[N+](=O)[O-]	none
O=S(=O)(CCN(CCS(=O)(=O)C(F)(F)F)CC1CCCO1)C(F)(F)F (stereo not drawn)	Dynein cargo inh -4.11 | Dynein confirm inconclusive
CS(=O)(=O)c1nc(-c2ccc(Br)cc2)cc(-c2ccccc2)c1C#N	Autophagy mod active, Dynein cargo inh -5.98 (no result: bCat nuc transl) | Dynein confirm active
O=C(CCl)Nc1cccc(Oc2ccccc2)c1	Dynein cargo inh -4.28 | Dynein confirm active
CCCCC1OC2(C)OC(=N)C1(C#N)C(C#N)(C#N)C2c1ccccc1 (stereo not drawn)	Dynein cargo inh -4.47 | Dynein confirm active
O=C1CSC(=S)N1Cc1cccnc1	Dynein cargo inh -4.65 | Dynein confirm inactive
CC(OC(=O)c1ccncc1)C(=O)Nc1ccc([N+](=O)[O-])cc1Cl (stereo not drawn)	none
O=C(c1ccccc1)c1ccccc1N1C(=O)C=CC1=O	Dynein cargo inh -4.41 (no result: Hsp70 act, Autophagy mod, MT stabilize HCS) | Dynein confirm active
O=C(/C(=C/c1ccc(Cl)cc1)c1nc2ccccc2[nH]1)c1cccs1	Autophagy mod active, MT stabilize HCS 27.5, Dynein cargo inh -4.47 | Dynein confirm active
CCCc1ccc(/C=C2\C(=O)c3ccccc3C(O)=C2C(=O)OCC)cc1	Dynein cargo inh -3.54 | Dynein confirm inconclusive
CCCCN(CCCC)CCNC(=O)CSCc1ccc(C)cc1	none
CCOC(=O)C1=C(O)c2ccccc2C(=O)/C1=C\c1ccc(CC)cc1	none | Dynein confirm inactive
COc1ccc(/C=C(\C#N)C(=O)NCC(c2ccc(F)cc2)N2CCOCC2)cc1 (stereo not drawn)	none (no result: Hsp70 act, Autophagy mod, MT stabilize HCS)
CCc1sc(C(C2C(=O)CC(C)(C)CC2=O)C2C(=O)CC(C)(C)CC2=O)cc1[N+](=O)[O-]	Dynein cargo inh -5.2 | Dynein confirm inactive
O=C(OCn1ncc(Br)c(Br)c1=O)c1c(F)cccc1F	Autophagy mod active, Dynein cargo inh -4.76 | Dynein confirm active
CC(=O)C(Cl)C(=O)Nc1ccccc1 (stereo not drawn)	Dynein cargo inh -4.19 | Dynein confirm inactive
COc1ccc(-c2ccc(SCC(=O)c3cccs3)nn2)cc1	none
Cn1ncc(Cl)c1C(=O)Nc1cccc(Cl)c1	none
O=C(O)/C=C/C(=O)Nc1cc(F)ccc1F	none (no result: Hsp70 act, Autophagy mod, MT stabilize HCS)
CN(C)c1oc(-c2ccccc2[N+](=O)[O-])nc1C#N	Dynein cargo inh -5.06 (no result: Hsp70 act, Autophagy mod, MT stabilize HCS) | Dynein confirm inactive
CC(C)c1nc2c(c(=O)c3ccccc3n2C)c(=O)n1CCc1ccccc1	none (no result: Hsp70 act, Autophagy mod, MT stabilize HCS)
CC(C)N(CCNCC(O)COc1ccc(C(C)(C)c2ccccc2)cc1)C(C)C (stereo not drawn)	none
CCCOC(=O)c1ccc(NC(=O)CSC2=Nc3ccccc3C3CC=NN23)cc1 (stereo not drawn)	none (no result: bCat nuc transl)
Cc1ccc2nc(Cl)c3cc(C(=O)N(CCN(C)C)Cc4ccco4)sc3c2c1	Dynein cargo inh -3.52, bCat nuc transl inconclusive | Dynein confirm inactive
Cc1ccccc1Cn1c(=N)n(CC(O)c2ccco2)c2ccccc21 (stereo not drawn)	none
COc1ccc(NS(=O)(=O)c2cc(S(C)(=O)=O)ccc2C)cc1	none
Cc1cc(C)cc(SCc2noc(C(=O)NCCCN3CCOCC3)c2C(=O)NCCCN2CCOCC2)c1	none (no result: Hsp70 act, Autophagy mod, MT stabilize HCS)
CSc1c(CC(=O)Nc2ccccc2C(F)(F)F)n(Cc2ccccc2)c2ccccc12	none
CCOC(=O)c1c(NC(=O)/C=C\C(=O)O)sc(C)c1-c1ccccc1	Dynein cargo inh -3.52 | Dynein confirm active
C=CCC1(Cl)C(=O)C(Cl)=C(N2CCN(C)CC2)C1(OC)OC (stereo not drawn)	none (no result: Hsp70 act, Autophagy mod, MT stabilize HCS)
COc1ccccc1-n1c(=O)c(C#N)c(-c2ccc([N+](=O)[O-])cc2)c2cc(C(=O)c3ccccc3O)cnc21	none (no result: Hsp70 act, Autophagy mod, MT stabilize HCS)
COc1cc(/C=C(/C(=O)c2cccs2)c2nc3ccccc3[nH]2)ccc1O	Dynein cargo inh -3.96 | Dynein confirm active
COc1cc(C2Oc3ccccc3C=C2[N+](=O)[O-])cc(OC)c1OC (stereo not drawn)	Dynein cargo inh -5.61 (no result: Hsp70 act, Autophagy mod, MT stabilize HCS) | Dynein confirm active
N#C/C(=C/c1ccc(N2CCCCCC2)o1)c1ccc(F)cc1	Autophagy mod active (no result: bCat nuc transl) | Dynein confirm inactive
N#C/C(=C\c1sc(N2CCOCC2)nc1-c1ccccc1)C(=O)Nc1cccc2ccccc12	Autophagy mod active | Dynein confirm inconclusive
Cc1ccc(C(=O)N/C(=C/C=C\c2ccccc2)C(=O)NCc2ccco2)cc1	none
COc1ccc(-c2csc3nc(-c4cccnc4)nc(Cl)c23)cc1OC	Dynein cargo inh -4.43 | Dynein confirm active
O=C(/C=C/c1ccc(F)cc1)c1cc(Br)ccc1O	Dynein cargo inh -3.81 (no result: Hsp70 act, Autophagy mod, MT stabilize HCS) | Dynein confirm active
CNC(=O)NNC(=O)c1nc(-c2ccccc2)c(C)o1	none (no result: Hsp70 act, Autophagy mod, MT stabilize HCS)
CCCn1nc([N+](=O)[O-])c(C(C#N)c2nc3ccccc3o2)c(Cl)c1=O (stereo not drawn)	none
CNC(=O)COC(=O)c1ccccc1C(=O)c1ccc(Cl)c([N+](=O)[O-])c1	Dynein cargo inh -4.3 | Dynein confirm active
Cc1cc(NC(=O)c2noc3c2CCCCC3)no1	none
CC(C)(C)c1cnnn1-c1ccc(C(=O)CCl)cc1	Dynein cargo inh -4.09 | Dynein confirm active
COC(=O)NC(=S)N1CCOCC1	none
CCOC(=O)CC1C(=O)NCCN1c1nc2ccc(C)cn2c(=O)c1/C=C1\SC(=S)N(CC(C)C)C1=O (stereo not drawn)	none (no result: Hsp70 act, Autophagy mod, MT stabilize HCS) | Dynein confirm inactive
COc1cccc(-n2nc(C#N)c(Cl)cc2=O)c1	Autophagy mod active, Dynein cargo inh -6.15 | Dynein confirm active
CC(=O)Oc1ccc(OC(C)=O)c(SCCCCCCl)c1	Dynein cargo inh -4.65 | Dynein confirm active
COc1ccc(-c2cc(N)n(S(=O)(=O)c3c(F)c(F)c(F)c(F)c3F)n2)cc1OC	Hsp70 act 20.1, Dynein cargo inh -5.13 | Dynein confirm active
CS(=O)c1nc(-c2ccc(Br)cc2)cc(-c2ccccc2)c1C#N (stereo not drawn)	Dynein cargo inh -4.14 | Dynein confirm active
COC(CNC(=O)c1ccc2c3c(onc13)-c1ccccc1C2=O)OC	Dynein cargo inh -4.88 (no result: Hsp70 act, Autophagy mod, MT stabilize HCS) | Dynein confirm active
Nc1c(N=Nc2ccccc2F)c(=O)[nH]n1-c1ccccc1	none (no result: bCat nuc transl)
COc1ccc(/C=C2\CN(Cc3ccccc3)C/C(=C\c3ccc(OC)cc3OC)C2=O)c(OC)c1	none
NC1=NC(c2ccccc2)=NC1(NC(=O)c1ccccc1)C(Cl)Cl (stereo not drawn)	none (no result: Hsp70 act, Autophagy mod, MT stabilize HCS)
COC(=O)CSC1=C(C#N)C(c2ccccc2)CC(=O)N1 (stereo not drawn)	none (no result: bCat nuc transl)
N#C/C(=C\c1c(Cl)cccc1Cl)c1nc2ccccc2[nH]1	none (no result: Hsp70 act, Autophagy mod, MT stabilize HCS)

Assay outcomes deposited in PubChem by several laboratories.
